PglD DTNB: PglD (C. jejuni) enzyme inhibition. purified PglD enzyme, DTNB colorimetric CoA detection. inhibition, % at 12.5 µM. hit rate 0.098% among 360,000; in the data active means inhibition above about 16%, passing the limit was not always enough; inconclusive means no clear call, values can overlap the other calls
HIV Env fusion: HIV envelope-mediated fusion inhibition | HeLa-JRFL Env/CEM21 cell fusion, luciferase | inhibition, % at 12.3 µM | hit rate 1.1% among 360,000;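 active means mean replicate inhibition score of at least 50 and every replicate individually at or above 50; inconclusive means only one of the two criteria met; inactive means mean below 50 and not all replicates reaching 50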;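 further: 0% = plate neutral controls and 100% = maraviroc near 300 nM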
Rtt109 HAT inh: blocks Candida albicans Rtt109/Vps75 acetyltransferase activity | inhibition, % at 34.9 µM | purified Rtt109/Vps75, ThioGlo CoA-SH fluorescence, 4 h | hit rate 0.16% among 330,000;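 active means inhibition of at least 50% in every replicate; inconclusive means best replicate reaches 50% inhibition but some replicates fall short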
Target sequence (Q5AAJ8 whole entry, looked up): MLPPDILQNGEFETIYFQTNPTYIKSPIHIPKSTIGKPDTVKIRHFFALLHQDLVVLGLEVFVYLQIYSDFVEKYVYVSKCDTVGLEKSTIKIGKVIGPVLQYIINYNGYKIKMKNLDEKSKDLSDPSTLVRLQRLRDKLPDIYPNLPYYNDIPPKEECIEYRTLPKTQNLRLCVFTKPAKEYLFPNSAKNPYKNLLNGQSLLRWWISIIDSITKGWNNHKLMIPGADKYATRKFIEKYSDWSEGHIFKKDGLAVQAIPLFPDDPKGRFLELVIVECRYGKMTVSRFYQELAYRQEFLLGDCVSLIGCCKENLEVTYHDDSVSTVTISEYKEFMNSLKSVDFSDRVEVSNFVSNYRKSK
SR-BI DiI-HDL act: SR-BI HDL lipid transfer activation; AID 504775; CHO ldlA[mSR-BI] cells, DiI-HDL uptake fluorescence, 3 h; 100 = double the neutral-control signal; activation, % at 12.5 µM; hit rate 0.096% among 320,000;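 active means mean replicate activation of at least 60% and every replicate at or above 60%; inconclusive means mean or all-replicate condition met, but not both; inactive means mean below 60% and not all replicates reaching 60%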;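 further: 0% = median plate neutral-control signal and 100% = twice that signal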
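Material: SR-BI-overexpressing, LDLR-lacking CHO cells; schedule: compound exposure 3 h, 37 °C; reagent: DiI-labelled HDL at 10 µg/mL final; technique: bottom-read fluorescence, 550/595 nm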
N-glyco inh: N-linked glycosylation inhibition. reporter increase, % at 12.5 µM. hit rate 0.23% among 360,000. AID 588692. D54 ERlucT glycosylation luciferase reporter, 24 h; percent of 100 nM tunicamycin response;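 active means mean luciferase reporter signal, scaled so untreated is 0 and the glycosylation-blocking control 100, at or above a set limit in every replicate; inconclusive means mean reaches the limit but not every replicate does; inactive means mean below the limit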;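 further: luciferase carries N-glycosylation sites so blocking glycosylation raises the light; 0% = median of neutral control wells and 100% = median of 100 nM tunicamycin wells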
SR-BI HDL uptake: blocks mouse SR-BI lipid uptake from DiI-HDL | Q61009 | ldlA[mSR-BI] CHO cells, DiI-HDL uptake fluorescence, 3 h | inhibition, % at 12.5 µM | hit rate 0.96% among 320,000 | AID 488896;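 active means mean replicate inhibition of at least 70% and a set share of replicates each scoring 70 or more; inconclusive means meets just one of the two criteria; inactive means fails both criteria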;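 further: 0% = median of neutral control wells and 100% = median of positive control wells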
* marks the source's active call; other numbers are inactive results; ? = inconclusive; nt = no result given; [ ] = another dose, or the depositor's remark. The list is not random: actives were taken first. Their share in the collection is about 1.9%.

SMILES | PglD DTNB | HIV Env fusion | Rtt109 HAT inh | SR-BI DiI-HDL act | N-glyco inh | SR-BI HDL uptake
COc1ccc(CC2C(=O)NC(C)C(=O)N(C)C3C(=O)N(C)C(Cc4ccc(O)c(c4)Oc4ccc(cc4)C3O)C(=O)NC(C)C(=O)NC(C)C(=O)N2C)cc1 (configuration not stated) | nt | 70* | -3 | 1 | -18 | -1
CC1=C2C[C@H]3[C@@H](CC=C4C[C@@H](O)CC[C@@]43C)[C@@H]2CC[C@]12O[C@@H]1C[C@H](C)CN[C@@H]1C2C (some centres not stated) | nt | -8[16.7 µM] | nt | nt | nt | nt
N=C1c2ccccc2CN1NC(=O)C1CC1 | nt | nt | -9 | 66* | -1 | -66
C=C1C(=O)O[C@@H]2C[C@@H](C)[C@@H]3C=CC(=O)[C@@]3(C)[C@@H](OC(=O)CC(=O)O[C@H]3[C@@H]4C(=C)C(=O)O[C@@H]4C[C@@H](C)[C@@H]4C=CC(=O)[C@]43C)[C@H]12 | 0 | 109* | 3 | nt | -21 | nt
CC1CCC(C(C)C)C(OC(=O)Cn2c(COc3ccccc3)[n+](C)c3ccccc32)C1 (configuration not stated) | -12 | 78* | ? | nt | 10 | nt
COC(=O)[C@H]1N[C@H]2c3ccc(C4=CCCC4)c(=O)n3C[C@H]2[C@@H]1CO | 1 | nt | nt | nt | nt | nt
CC12CCC(O)CC1CCC1C2CCC2(C)C(C3=CC(=O)OC3)CCC12O (configuration not stated) | nt | 87* | -9 | 16 | -18 | -16
COC(=O)[C@H]1[C@H](CO)[C@H]2Cn3c(ccc(-c4ccncc4)c3=O)[C@@H]1N2CCc1ccccc1 | 3 | nt | nt | nt | nt | nt
COC1C(O)C(C)OC(OC2CCC3(C)C(CCC4C3C(O)CC3(C)C(C5=CC(=O)OC5)CCC43O)C2)C1O (configuration not stated) | nt | 86* | 10 | -5 | -16 | 5
CC=Cc1ccc2n(c1=O)C[C@H]1[C@H](CO)[C@@H](C(=O)N(C)C)N[C@@H]21 (mixture of isomers) | 2 | nt | nt | nt | nt | nt
O=C(O)[C@H]1[C@H](CO)[C@H]2Cn3c(ccc(-c4ccc(F)cc4)c3=O)[C@@H]1N2CC1CCCC1 | nt | -10[16.7 µM] | nt | nt | nt | nt
CC12CC[C@H]3[C@@H](CCC4(O)C[C@H](O)CCC34/C=N/NC(=O)c3ccccc3[N+](=O)[O-])C1(O)CCC2C1=CC(=O)OC1 (some centres not stated) | -5 | -61 | -8 | -4 | 30* | 4
O=c1[nH]c(O)c(/C=C2/C=CC(c3cc(Cl)ccc3Cl)=N2)c(=O)[nH]1 | 4 | -34 | -5 | 2 | 49* | -2
O=[N+]([O-])c1ccc(N2CCNCC2)c(Cl)c1 | nt | -7 | 5 | -78 | 0 | 78*
CCCCCCn1c(=O)c(C(=O)Nc2ncccc2C)c(O)c2ccccc21 | 0 | 83* | 12 | -33 | 1 | 33
CCOC(=O)[C@@H]1[C@@H]2NC(=S)N(C)[C@@]1(COCc1ccc(OC)cc1)Oc1ccccc12 | 2 | -3[16.7 µM] | nt | nt | nt | nt
COc1ccc(Cc2nccc3cc(OC)c(OC)cc23)cc1OC | -7 | 57* | 15 | 8 | 0 | -5
COC(=O)[C@@H]1[C@@H](CO)[C@@H]2Cn3c(cccc3=O)[C@H]1N2C(=O)C1CCCC1 | -2 | nt | nt | nt | nt | nt
O=C(Cc1ccccc1)N1CCCCN2[C@@H](CO)[C@H](c3ccc(C#CC4(O)CCCC4)cc3)[C@@H]2C1 | 2 | nt | nt | nt | nt | nt
C[C@]12CC[C@H](O)C[C@H]1CC[C@@H]1[C@@H]2CC[C@]2(C)[C@@H](C3=CC(=O)OC3)CC[C@]12O | 3 | ? | 2 | 19 | -20 | -19
NNc1n[nH]c(=S)n1N | 2 | -4 | 139* | 30 | 2 | -30
Cc1ccc(C(=O)N[C@@H](C)CN2C3=NC[C@@H](Cc4ccccc4)N3C[C@H]2Cc2ccc(O)cc2)cc1Br | nt | 75* | nt | nt | nt | nt
COC(=O)[C@H]1[C@H](CO)[C@H]2Cn3c(ccc(-c4ccccc4)c3=O)[C@@H]1N2CCc1ccccc1 | -2 | nt | nt | nt | nt | nt
C=C1[C@@H](C)[C@H]2[C@H](Cc3ccccc3)NC(=O)[C@]23OC(=O)/C=C/[C@H](O)CCC[C@@H](C)C/C=C/[C@H]3[C@@H]1O | -4 | 69* | 1 | -12 | -8 | 12
O=C(Cc1ccccn1)N1CCCCN2[C@H](CO)[C@@H](c3ccc(C#Cc4ccccc4)cc3)[C@H]2C1 | -2 | nt | nt | nt | nt | nt
SMILES | PglD DTNB | HIV Env fusion | Rtt109 HAT inh | SR-BI DiI-HDL act | N-glyco inh | SR-BI HDL uptake
Cc1cccc(S(=O)(=O)N2[C@@H]3Cn4c(ccc(-c5ccncc5)c4=O)[C@H]2[C@@H](C(=O)O)[C@@H]3CO)c1 | -1 | nt | nt | nt | nt | nt
O=C(c1cc([N+](=O)[O-])ccc1N1CCNCC1)N1CCOCC1 | -3 | -5 | 12 | -5 | 4 | 5
COC(=O)[C@H]1[C@H](CO)[C@H]2Cn3c(ccc(C4=CCCCC4)c3=O)[C@@H]1N2CC1CC1 | 4 | nt | nt | nt | nt | nt
N#Cc1cccc(-c2ccc([C@@H]3[C@@H](CO)N4CCCCN(C(=O)Cc5ccccc5)C[C@H]34)cc2)c1 | 2 | nt | nt | nt | nt | nt
CC12CCC(O)CC1CCC1C2CCC2(C)C(C3=CC(=O)OC3)C(O)CC12O (configuration not stated) | nt | 74* | 12 | -3 | -10 | 3
COC(=O)[C@@H]1[C@@H](CO)[C@@H]2Cn3c(ccc(-c4cccnc4)c3=O)[C@H]1N2S(=O)(=O)c1ccccc1F | 0 | nt | nt | nt | nt | nt
N#Cc1cccc(-c2ccc([C@H]3[C@H]4CN(C(=O)Cc5ccccc5)CCCCN4[C@H]3CO)cc2)c1 | -1 | nt | nt | nt | nt | nt
O=C(N/N=C/c1c(O)n(Cc2ccccc2)c(=O)[nH]c1=O)c1ccncc1 | 1 | -8 | nt | nt | 0 | nt
CC1=CC(C)CC(C)OC(=O)CC(c2ccc(O)cc2)NC(=O)C(Cc2c(Br)[nH]c3ccccc23)N(C)C(=O)C(C)NC(=O)C(C)C1 (configuration not stated) | nt | 81* | -2 | 39 | -17 | -39
O=C(N/N=C/c1c(O)n(Cc2ccc(F)cc2)c(=O)[nH]c1=O)c1ccccc1 | -5 | -2 | -3 | -75 | -1 | 75*
COC(=O)[C@H]1[C@H](CO)[C@H]2Cn3c(ccc(C4=CCCC4)c3=O)[C@@H]1N2C(=O)C1CCCCC1 | nt | -6[16.7 µM] | nt | nt | nt | nt
CCOc1cc(CNCCc2c[nH]c3ccccc23)cc(Cl)c1OC | nt | 68* | 2 | 7 | -3 | -7
COc1ccc(-c2ccc([C@H]3[C@@H](CO)N4CCCCN(C(=O)Cc5ccccc5)C[C@@H]34)cc2)cc1 | -2 | nt | nt | nt | nt | nt
N#Cc1cccc(-c2ccc([C@H]3[C@H]4CN(C(=O)Cc5ccncc5)CCCCN4[C@H]3CO)cc2)c1 | 0 | nt | nt | nt | nt | nt
COC(=O)[C@H]1[C@H](CO)[C@H]2Cn3c(ccc(C4=CCCC4)c3=O)[C@@H]1N2Cc1ccccn1 | 0 | nt | nt | nt | nt | nt

High-throughput results from PubChem.
